RGS4 act – RGS4 potentiators or activators, primary screen, cell-based, HEK293 M3R inducible RGS4, calcium flux. carbachol calcium flux Fluo4; active compounds read low. B-score at 10 µM. hit rate 0.92% among 310,000. AID 463111, 2010;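 active = B-score of the integrated calcium signal more than 4 SD below the library mean, with starting fluorescence not abnormally high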;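 also: negative B-score means reduced calcium response which marks RGS4 activation or potentiation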
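test system = HEK293 cells with stable M3R and inducible RGS4 | schedule = recording 10 s baseline at 1 Hz, 100 s post-agonist | technique = Fluo4-AM (2 µM) calcium-flux fluorescence, kinetic read | measure = Agonist-evoked peak-minus-minimum fluorescence over baseline, integrated ratio, B score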
RGS4 block – RGS4 inhibitors, primary screen, cell-based, HEK293 M3R inducible RGS4, calcium flux; Regulator of G-protein signaling 4 (Homo sapiens), P49798; Fluo-4 calcium flux; active compounds read high; triggered by carbachol at its EC20; B-score at 10 µM; hit rate 0.45% among 310,000;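 active = B-score, a plate-corrected calcium signal, over three deviations above library mean, with baseline fluorescence within five deviations of library mean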;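 also: RGS4 expression induced by doxycycline in cells with stable M3 receptor; B-score is computed from the integrated fluorescence ratio over baseline after carbachol; higher B-score means a larger calcium signal and so more RGS4 inhibition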
Target sequence (P49798 whole entry, looked up): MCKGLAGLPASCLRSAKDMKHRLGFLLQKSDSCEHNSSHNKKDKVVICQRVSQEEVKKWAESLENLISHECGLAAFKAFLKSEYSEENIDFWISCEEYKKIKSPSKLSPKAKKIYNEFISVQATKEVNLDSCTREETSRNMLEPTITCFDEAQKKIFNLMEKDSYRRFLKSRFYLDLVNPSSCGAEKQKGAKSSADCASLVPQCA
MrgX1 antagonist – antagonists of human MrgX1 receptor, primary screen, HEK293 cells, Fluo-4 calcium flux; hit rate 1.3% among 310,000; AID 588676, 2011; B-score at 10 µM; BAM8-22 antagonism; active compounds read low;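 active = calcium-response B-score plate-corrected more than 3 library SD below zero, starting fluorescence within 5 deviations, no agonist response on first addition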;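 also: peak minus trough fluorescence over baseline after final BAM8-22 challenge near maximal dose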
Target sequence (Q96LB2 whole entry, looked up): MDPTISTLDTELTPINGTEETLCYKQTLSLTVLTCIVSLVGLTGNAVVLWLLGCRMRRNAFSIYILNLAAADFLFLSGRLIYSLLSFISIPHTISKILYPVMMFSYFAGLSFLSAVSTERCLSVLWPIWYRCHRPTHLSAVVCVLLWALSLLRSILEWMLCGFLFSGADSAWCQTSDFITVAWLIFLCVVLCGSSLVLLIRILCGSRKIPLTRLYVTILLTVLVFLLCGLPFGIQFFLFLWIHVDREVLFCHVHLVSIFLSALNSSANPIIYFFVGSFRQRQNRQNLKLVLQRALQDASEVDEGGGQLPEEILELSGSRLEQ
MrgX1 ag – agonists of human MrgX1 receptor, primary screen, HEK293 cells, Fluo-4 calcium flux | Mas-related G-protein coupled receptor member X1 (Homo sapiens), Q96LB2 | Fluo-4 calcium fluorescence, agonist mode; active compounds read high | hit rate 0.44% among 310,000 | B-score at 10 µM;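 active = calcium response B-score plate-corrected fluorescence ratio at least 3 library SD, with starting fluorescence B-score inside 5 SD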
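System – MrgX1-expressing HEK293 cells · Incubation – cells plated overnight, dye loaded 0.5 h 37 °C, 0.5 h room temperature · Technique – kinetic Fluo-4 NW fluorescence of intracellular calcium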
MrgX1 PAM – positive allosteric modulators of MrgX1, primary screen, HEK293 cells, Fluo-4 calcium flux; hit rate 0.63% among 310,000; AID 588675, 2011; FDSS; active compounds read high; B-score at 10 µM;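 active = plate-corrected calcium response at least 3 library SD above typical, normal starting fluorescence, not activating the receptor alone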;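 also: compound read alongside a low EC10 to EC30 dose of BAM8-22 agonist; peak minus trough fluorescence over baseline measured at the second addition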
RGS4 act valid – reduced carbachol calcium response, RGS4-induced M3R cells, confirmation, RGS4 activator project, cell-based, HEK293 M3R/RGS4 inducible, calcium flux, duplicate. shares compounds with RGS4 act. carbachol calcium flux Fluo4. inhibition, % at 10 µM. hit rate 89% among 1,100. AID 602282, 2012;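 active = inhibition above 3 SD of the buffer control wells, cut at about 41% in these data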;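 also: signal is the integrated peak-minus-minimum Fluo4 fluorescence over baseline ratio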
M3R Ca counter – counter-screen for RGS4 activators: effect in non-induced cells. shares compounds with RGS4 act. HEK293 M3R non-induced RGS4, Fluo4 calcium flux; after carbachol challenge at its EC90. inhibition, % at 10 µM. hit rate 82% among 1,100;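 active = inhibition exceeding 3 SD of buffer-only control wells, cut at about 26% in these data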;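 also: percent drop in integrated peak-minus-baseline over baseline Fluo4 ratio after carbachol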
RGS4 block valid – enhanced carbachol calcium response, M3R/RGS4 cells, RGS4 inhibitor project, cell-based, validation screen, HEK293 M3R/RGS4, calcium flux | shares compounds with RGS4 block | carbachol calcium Fluo-4 fluorescence; carbachol added at its EC20; 0 = buffer wells, 100 = carbachol control | calcium response, % at 10 µM | hit rate 65% among 1,700;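 active = duplicate-averaged calcium response above the buffer-only control mean plus 5 SD of those controls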;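 also: integrated fluorescence ratio F max minus min over baseline F0; higher response in RGS4-induced cells means RGS4 inhibition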
M3R Ca ctr – carbachol calcium response in non-induced M3R cells, confirmation, counter-screen for RGS4 inhibitor project, cell-based, HEK293 M3R; shares compounds with RGS4 block; carbachol calcium Fluo-4; submaximal (EC20) carbachol stimulus; buffer wells 0%, carbachol control wells 100%; activity (percent), % at 10 µM; hit rate 20% among 1,900; AID 493000, 2010; call rule not given here;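 also: RGS4 induction absent so cells express M3R without RGS4; higher means more calcium signal and flags a non-specific hit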
RGS4 inh ctr2 – second counter-screen for RGS4 inhibitors: non-induced cells without carbachol. HEK293 M3R/RGS4 non-induced, Fluo-4 calcium, no carbachol; normalised: buffer wells 0%, carbachol wells 100%. AID 493001. hit rate 22% among 1,900. calcium response (agonist-mode artifact), % at 10 µM. shares compounds with RGS4 block;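 active = duplicate-averaged calcium rise in uninduced cells above buffer wells' mean plus 5 SD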
MrgX1 allo conf – MrgX1 positive allosteric modulators, duplicate retest, confirmation, HEK293 cells, Fluo-4 calcium flux | shares compounds with MrgX1 PAM | Fluo-4 calcium fluorescence, FDSS | activation (ratio percentage), % at 10 µM | hit rate 13% among 1,200;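 active = ratio at least 3 SD above the weak peptide control, stable starting fluorescence, no direct agonism earlier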;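 also: compound followed by low BAM8-22 agonist challenge near EC20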
HEK293 Ca flux – nonspecific calcium signal in parental HEK293, confirmation, counter-screen for MrgX1 antagonist project, parental HEK293 cells, Fluo-4 calcium flux. shares compounds with MrgX1 antagonist. Fluo-4 calcium fluorescence, FDSS. fluorescence ratio F(max-min)/F0 at 10 µM. hit rate 2% among 4,000;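 active = duplicate-averaged calcium fluorescence ratio at least three times the standard deviation of buffer wells, a nonspecific response in parental cells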
HEK293 Ca counter – calcium response in parental HEK293 cells, primary screen, counter-screen for MrgX1 allosteric activator project, cell-based, Fluo-4 calcium flux, duplicate. shares compounds with MrgX1 antagonist. Fluo-4 fluorescence ratio; active compounds read high. fluorescence ratio F(max-min)/F0 at 10 µM. hit rate 0.4% among 4,000. AID 624114, 2012;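 active = calcium fluorescence ratio, averaged over duplicates, at least 3 SD of the buffer-well ratio, meaning a nonspecific response in receptor-free cells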;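 also: untransfected parental HEK293 lacking MrgX1 used as counterscreen for MrgX1 allosteric activators; fluorescence change taken during the second addition on a kinetic imager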
HEK293 Ca cntr2 – calcium response in parental HEK293 cells, primary screen, counter-screen for MrgX1 agonist project, cell-based, Fluo-4 calcium flux, duplicate, agonist mode. shares compounds with MrgX1 antagonist. Fluo-4 calcium fluorescence (FDSS); active compounds read high. fluorescence ratio F(max-min)/F0 at 10 µM. hit rate 8.7% among 4,000. AID 624115, 2012;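 active = calcium fluorescence ratio at least three times the spread of buffer wells, meaning a non-specific response in parental cells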
A number is an active result. In the library only some 3.5% were active in any assay of this set; here they are far more common.

How did Cc1ccc2cc(/C=C/C(=O)c3ccco3)c(Cl)nc2c1 do in these assays?
RGS4 act: inactive; RGS4 block: 6; MrgX1 antagonist: inactive; MrgX1 ag: inactive; MrgX1 PAM: inactive; RGS4 block valid: inactive; M3R Ca ctr: 39%; RGS4 inh ctr2: inactive

How did N#Cc1ccc(CO/N=C/c2ccccc2)cc1 do in these assays?
RGS4 act: inactive; RGS4 block: inactive; MrgX1 antagonist: inactive; MrgX1 ag: inactive; MrgX1 PAM: inactive

Results for Cc1ccc(C)c(N(Cc2cc3ccc(C)cc3[nH]c2=O)C(=O)c2ccco2)c1 ?
RGS4 act: inactive; RGS4 block: inactive; MrgX1 antagonist: inactive; MrgX1 ag: inactive; MrgX1 PAM: inactive; RGS4 block valid: inactive; M3R Ca ctr: inactive; RGS4 inh ctr2: inactive

Results for O=C(CSc1nc2ccccc2[nH]1)Nc1nc(-c2ccc(Br)cc2)cs1 ?
RGS4 act: inactive; RGS4 block: 6.6; MrgX1 antagonist: inactive; MrgX1 ag: inactive; MrgX1 PAM: inactive; RGS4 block valid: 6.0%; M3R Ca ctr: inactive; RGS4 inh ctr2: inactive

What do the screens show for `COc1cc(C)c(S(=O)(=O)NCc2cccnc2)cc1C`?
RGS4 act: inactive; RGS4 block: inactive; MrgX1 antagonist: inactive; MrgX1 ag: inactive; MrgX1 PAM: inactive

How did Cc1ccc(S(=O)(=O)N[C@H](C(=O)N2CCC(C(=O)N[C@@H](CC(=O)O)C(=O)O)CC2)C(C)C)cc1 do in these assays?
RGS4 act: inactive; RGS4 block: inactive; MrgX1 antagonist: inactive; MrgX1 ag: inactive; MrgX1 PAM: inactive

What do the screens show for `Cc1nc(Sc2ccccc2)c(C#N)cc1-c1ccccc1`?
RGS4 act: -10; RGS4 block: inactive; MrgX1 antagonist: inactive; MrgX1 ag: inactive; MrgX1 PAM: 6.8; RGS4 act valid: 94; M3R Ca counter: 63; MrgX1 allo conf: inactive; HEK293 Ca flux: inactive; HEK293 Ca counter: inactive; HEK293 Ca cntr2: inactive

Source: PubChem (Johns Hopkins Ion Channel Center)
